From EPA's CvTdb concentration-time database

Legend:
Rat [1] = assay: concentration in plasma after dosing; conditions: dosed: 2-Hydroxy-4-methoxybenzophenone, 250 mg/kg, oral, Female, F344
Mouse = assay: concentration in plasma after dosing; conditions: 2 h; dosed: 2-Hydroxy-4-methoxybenzophenone; 250 mg/kg; oral; Male; B6C3F1
Rat [2] = assay: concentration in plasma after dosing; conditions: dosed: 2-Hydroxy-4-methoxybenzophenone, 250 mg/kg, oral, Female, F344; remark: listed apart in the source
Rat [3] = assay: concentration in plasma after dosing; conditions: dosed: 2-Hydroxy-4-methoxybenzophenone, 100 mg/kg, oral, Male, F344
Rat [4] = assay: concentration in brain after dosing; conditions: 6 h; dosed: Perfluorooctanoic acid; 80 mg/kg; oral; Female; Harlan Sprague Dawley
Rat [5] = assay: concentration in kidney after dosing; conditions: 6 h; dosed: Perfluorooctanoic acid; 80 mg/kg; oral; Female; Harlan Sprague Dawley
Rat [6] = assay: concentration in kidney after dosing; conditions: 1200 h; dosed: Perfluorooctanoic acid; 12 mg/kg; oral; Male; Harlan Sprague Dawley
Rat [7] = assay: concentration in liver after dosing; conditions: 3 h; dosed: Perfluorooctanoic acid; 80 mg/kg; oral; Female; Harlan Sprague Dawley
Rat [8] = assay: concentration in plasma after dosing; conditions: dosed: 678-39-7, 40 mg/kg, iv, Male, F344
Rat [9] = assay: concentration in brain after dosing; conditions: 3 h; dosed: Perfluorooctanoic acid; 80 mg/kg; oral; Female; Harlan Sprague Dawley
Rat [10] = assay: concentration in plasma after dosing; conditions: 0.25 h; dosed: 678-39-7; 12 mg/kg; iv; Male; F344
Rat [11] = assay: concentration in plasma after dosing; conditions: dosed: 678-39-7, 12 mg/kg, iv, Male, F344
Rat [12] = assay: concentration in liver after dosing; conditions: 6 h; dosed: Perfluorooctanoic acid; 80 mg/kg; oral; Female; Harlan Sprague Dawley
Rat [13] = assay: concentration in plasma after dosing; conditions: dosed: Potassium Perfluorobutane Sulfonate, 4 mg/kg, oral, Male, Harlan Sprague Dawley
Rat [14] = assay: concentration in kidney after dosing; conditions: 0.5 h; dosed: Potassium Perfluorobutane Sulfonate; 20 mg/kg; oral; Female; Harlan Sprague Dawley
Rat [15] = assay: concentration in liver after dosing; conditions: 6 h; dosed: Potassium Perfluorobutane Sulfonate; 20 mg/kg; oral; Female; Harlan Sprague Dawley
Rat [16] = assay: concentration in liver after dosing; conditions: 1 h; dosed: Potassium Perfluorobutane Sulfonate; 20 mg/kg; oral; Female; Harlan Sprague Dawley
Rat [17] = assay: concentration in plasma after dosing; conditions: 1 h; dosed: Potassium Perfluorobutane Sulfonate; 4 mg/kg; iv; Male; F344
Rat [18] = assay: concentration in kidney after dosing; conditions: 6 h; dosed: Potassium Perfluorobutane Sulfonate; 20 mg/kg; oral; Male; Harlan Sprague Dawley
Rat [19] = assay: concentration in liver after dosing; conditions: 6 h; dosed: Potassium Perfluorobutane Sulfonate; 20 mg/kg; oral; Male; Harlan Sprague Dawley
human = assay: concentration in urine after dosing; negative times count back from the end of exposure; conditions: dosed: methanol, inhalation, duration: 8 hr
How it was run: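 Points were largely digitised from plot screenshots with WebPlotDigitizer or otherwise copied from tables, and they remain in the units each source reported. They come from published in vivo toxicokinetic studies and two structured collections. Sampling and analytical methods follow each source and were often not reported.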

## COc1ccc(C(=O)c2ccccc2)c(O)c1 [2-Hydroxy-4-methoxybenzophenone]
Rat [1]; 10 min
  concentration in plasma: 13 ng/mL
Rat [1]; 3 h
  concentration in plasma: 81.6 ng/mL
Mouse
  concentration in plasma: 55.1 ng/mL
Rat [2]; 10 min
  concentration in plasma: 26.9 ng/mL
Rat [2]; 3 h
  concentration in plasma: 95.6 ng/mL
Rat [3]; 10 min
  concentration in plasma: 106 ng/mL
Rat [3]; 0.25 h
  concentration in plasma: 218 ng/mL
Rat [3]; 3 h
  concentration in plasma: 6.64 ng/mL
Rat [3]; 4 h
  concentration in plasma: 28.5 ng/mL

## O=C(O)C(F)(F)C(F)(F)C(F)(F)C(F)(F)C(F)(F)C(F)(F)C(F)(F)F [Perfluorooctanoic acid]
Rat [4]
  concentration in brain: 3230 ng/g
Rat [5]
  concentration in kidney: 178000 ng/g
Rat [6]
  concentration in kidney: 695 ng/g
Rat [7]
  concentration in liver: 162000 ng/g
Rat [8]; 5 min
  concentration in plasma: 350000 ng/mL
Rat [8]; 6 h
  concentration in plasma: 66100 ng/mL
Rat [9]
  concentration in brain: 3490 ng/g
Rat [10]
  concentration in plasma: 176 ng/mL
Rat [11]; 0.5 h
  concentration in plasma: 235 ng/mL
Rat [11]; 9 h
  concentration in plasma: 438 ng/mL
Rat [12]
  concentration in liver: 160000 ng/g

## O=S(=O)([O-])C(F)(F)C(F)(F)C(F)(F)C(F)(F)F.[K+] [Potassium Perfluorobutane Sulfonate]
Rat [13]; 0.25 h
  concentration in plasma: 3580 ng/mL
Rat [13]; 6 h
  concentration in plasma: 11600 ng/mL
Rat [14]
  concentration in kidney: 26700 ng/g
Rat [15]
  concentration in liver: 2620 ng/g
Rat [16]
  concentration in liver: 30300 ng/g
Rat [17]
  concentration in plasma: 20200 ng/mL
Rat [18]
  concentration in kidney: 13100 ng/g
Rat [19]
  concentration in liver: 51600 ng/g

## CO [methanol]
human; 0 h, 78 ppm
  concentration in urine: 3490 ng/mL
human; 0 h, 158 ppm
  concentration in urine: 6700 ng/mL
human; 0 h, 231 ppm
  concentration in urine: 9600 ng/mL
human; 53 s, 300 mg/m^3, male
  concentration in urine: 9620 ng/mL
human; 65 s, 205 mg/m^3, male
  concentration in urine: 6690 ng/mL
human; 67 s, 102 mg/m^3, male
  concentration in urine: 3420 ng/mL
human; 1.997 h, 300 mg/m^3, male
  concentration in urine: 7640 ng/mL
human; 2 h, 78 ppm
  concentration in urine: 2290 ng/mL
human; 2 h, 158 ppm
  concentration in urine: 5240 ng/mL
human; 2 h, 231 ppm
  concentration in urine: 7600 ng/mL
human; 2.005 h, 205 mg/m^3, male
  concentration in urine: 5340 ng/mL
human; 2.035 h, 102 mg/m^3, male
  concentration in urine: 2420 ng/mL
human; 3.995 h, 300 mg/m^3, male
  concentration in urine: 4350 ng/mL
human; 4 h, 102 mg/m^3, male
  concentration in urine: 1630 ng/mL
human; 4 h, 78 ppm
  concentration in urine: 1770 ng/mL
human; 4 h, 158 ppm
  concentration in urine: 2690 ng/mL
human; 4 h, 231 ppm
  concentration in urine: 4360 ng/mL
human; 4.036 h, 205 mg/m^3, male
  concentration in urine: 2760 ng/mL
human; 5.995 h, 102 mg/m^3, male
  concentration in urine: 1360 ng/mL
human; 6 h, 78 ppm
  concentration in urine: 1470 ng/mL
human; 6 h, 158 ppm
  concentration in urine: 1830 ng/mL
human; 6 h, 231 ppm
  concentration in urine: 2400 ng/mL
human; 6.026 h, 205 mg/m^3, male
  concentration in urine: 1810 ng/mL
human; 6.031 h, 300 mg/m^3, male
  concentration in urine: 2430 ng/mL
human; 10.88 h, 205 mg/m^3, male
  concentration in urine: 1280 ng/mL
human; 10.91 h, 102 mg/m^3, male
  concentration in urine: 1090 ng/mL
human; 10.94 h, 300 mg/m^3, male
  concentration in urine: 1480 ng/mL
human; 11 h, 78 ppm
  concentration in urine: 1140 ng/mL
human; 11 h, 158 ppm
  concentration in urine: 1360 ng/mL
human; 11 h, 231 ppm
  concentration in urine: 1660 ng/mL
human; 15.5 h, 231 ppm
  concentration in urine: 1030 ng/mL
human; 15.71 h, 205 mg/m^3, male
  concentration in urine: 1140 ng/mL
human; -1.981 h, 102 mg/m^3, male, during exposure
  concentration in urine: 3130 ng/mL
human; -1.993 h, 300 mg/m^3, male, during exposure
  concentration in urine: 8430 ng/mL
human; -2 h, 78 ppm, during exposure
  concentration in urine: 3090 ng/mL
human; -2 h, 158 ppm, during exposure
  concentration in urine: 5920 ng/mL
human; -2 h, 231 ppm, during exposure
  concentration in urine: 8400 ng/mL
human; -2.068 h, 205 mg/m^3, male, during exposure
  concentration in urine: 5830 ng/mL
human; -3.984 h, 102 mg/m^3, male, during exposure
  concentration in urine: 2500 ng/mL
human; -4 h, 78 ppm, during exposure
  concentration in urine: 2390 ng/mL
human; -4 h, 158 ppm, during exposure
  concentration in urine: 4820 ng/mL
human; -4 h, 231 ppm, during exposure
  concentration in urine: 6830 ng/mL
human; -4.031 h, 300 mg/m^3, male, during exposure
  concentration in urine: 6790 ng/mL
human; -4.073 h, 205 mg/m^3, male, during exposure
  concentration in urine: 4890 ng/mL
human; -5.962 h, 102 mg/m^3, male, during exposure
  concentration in urine: 1700 ng/mL
human; -5.977 h, 205 mg/m^3, male, during exposure
  concentration in urine: 3090 ng/mL
human; -6 h, 78 ppm, during exposure
  concentration in urine: 1750 ng/mL
human; -6 h, 158 ppm, during exposure
  concentration in urine: 3090 ng/mL
human; -6 h, 231 ppm, during exposure
  concentration in urine: 4340 ng/mL
human; -6.075 h, 300 mg/m^3, male, during exposure
  concentration in urine: 4350 ng/mL
human; -7.832 h, 102 mg/m^3, male, during exposure
  concentration in urine: 802 ng/mL
human; -7.832 h, 205 mg/m^3, male, during exposure
  concentration in urine: 802 ng/mL
human; -7.859 h, 300 mg/m^3, male, during exposure
  concentration in urine: 802 ng/mL
human; -8 h, 78 ppm, during exposure
  concentration in urine: 572 ng/mL
human; -8 h, 158 ppm, during exposure
  concentration in urine: 1030 ng/mL
human; -8 h, 231 ppm, during exposure
  concentration in urine: 1340 ng/mL
